GRK2 aptamer HTS = compounds blocking aptamer binding on GRK2 – biochemical, human GRK2, bead flow cytometry, HTS, primary screen; FAM-aptamer displacement from GRK2; inhibition of aptamer binding, % at 10 µM; 330,000 compounds, 0.59% hits; AID 488847, 2010;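 active = inhibition of aptamer binding above 40%, roughly 3 SD of noise, on plates passing a quality check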;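 also: median bead fluorescence of bound FAM aptamer so fluorescent compounds give negative values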
GASC-1 inh = inhibitors of GASC-1 histone demethylase, primary screen, biochemical, fluorescence, DELFIA europium. GST-JMJD2C(1-420) H3K9me3 demethylation. inhibition, % at 2.35 µM. AID 2099, 2009. 330,000 compounds, 0.069% hits. Lysine-specific demethylase 4C (Homo sapiens), Q9H3R0;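 active = more than half of a compound's replicate wells show inhibition beyond 50%, single wells judged on their own value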;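 also: signal counts dimethyl H3K9 product captured on neutravidin plate; 0% = median of DMSO wells and 100% = 0.3 times that DMSO median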
procasp3 activ = activators of human procaspase-3 D3A mutant, primary screen, biochemical, absorbance, PC-3 D3A mutant, single concentration; activation, % at 8.5 µM; 330,000 compounds, 0.11% hits; recombinant procaspase-3 D3A, Ac-DEVD-pNA absorbance 405 nm;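 active = activation above the mean of all tested compounds plus 3 SD, cut at about 21% in these data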;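 also: 0% = DMSO alone and 100% = DMSO wells spiked with extra 5 µM PC-3 D3A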
Target sequence (P42574 whole entry D9A/D28A/D175A): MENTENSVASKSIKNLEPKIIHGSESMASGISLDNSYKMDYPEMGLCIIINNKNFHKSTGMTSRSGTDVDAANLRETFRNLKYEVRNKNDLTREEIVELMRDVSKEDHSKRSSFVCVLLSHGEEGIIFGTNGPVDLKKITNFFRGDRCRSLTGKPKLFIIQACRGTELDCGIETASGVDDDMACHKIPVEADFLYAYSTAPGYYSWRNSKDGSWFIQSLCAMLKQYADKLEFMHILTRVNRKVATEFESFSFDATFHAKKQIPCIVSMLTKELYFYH
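assay system = Procaspase-3 D3A mutant | signal = absorbance at 405 nm, 0 and 120 min | times = 1 h preincubation plus 2 h reaction at 25 °C | repeats = single replicate | read-out = % activation between DMSO and enzyme-spiked controls | medium = Zinc-free HEPES saline buffer with Triton X-100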
VLA-4 inh = inhibition in human VLA-4 binding assay, primary screen, VLA-4 allosteric modulator project, MLPCN library, flow cytometry, VLA-4 expressing cells; ligand binding flow cytometry; inhibition, % (about 7 µM as worked out from the volumes in the protocol); 330,000 compounds, 0.2% hits; AID 2557, 2010; in the data active = inhibition above about 50%
proCasp7 act = procaspase-7 activators, primary screen, counter-screen for procaspase-3 activator project, biochemical, absorbance, HTS, human | Caspase-7 (Homo sapiens), P55210 | recombinant procaspase-7, Ac-DEVD-pNA absorbance 405 nm; D23A/D198A/D206A triple mutant, cannot self-cleave; scale: DMSO 0, 5 µM enzyme 100 | activation, % at 8.5 µM | 330,000 compounds, 0.093% hits | AID 463210, 2010;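 active = percent activation above the screen-wide mean plus 3 SD, cut at about 25% in these data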
Target sequence (P55210 whole entry D23A/D198A/D206A): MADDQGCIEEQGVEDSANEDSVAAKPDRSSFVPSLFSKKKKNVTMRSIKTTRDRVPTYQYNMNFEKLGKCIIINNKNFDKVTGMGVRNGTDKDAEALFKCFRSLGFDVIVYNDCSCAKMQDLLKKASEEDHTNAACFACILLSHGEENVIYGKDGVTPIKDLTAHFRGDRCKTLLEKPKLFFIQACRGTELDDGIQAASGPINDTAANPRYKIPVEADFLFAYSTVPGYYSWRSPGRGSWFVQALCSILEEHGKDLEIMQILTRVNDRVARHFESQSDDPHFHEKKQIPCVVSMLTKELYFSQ
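signal = Epi-absorbance of released pNA at 405 nm, two timepoints | assay system = Uncleavable procaspase-7 mutant enzyme | reagent = Ac-DEVD-pNA substrate, 400 µM as added | times = 1 h enzyme–compound preincubation and 2 h substrate reaction, both 25 °C | benchmarks = low DMSO alone, high DMSO plus 5 µM PC-7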
Hep lipid drop = inhibitors of hepatocyte lipid droplet formation, primary screen, imaging, high-throughput imaging, BODIPY stain | AML12 mouse hepatocytes, oleate lipid droplets | inhibition, % at 6.5 µM | 240,000 compounds, 0.4% hits;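 active = lipid droplet intensity inhibited by at least 50%, with more than 500 cells counted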
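System: AML12 hepatocytes (mouse). Probe or stimulus: oleic acid at 100 µM to induce lipid droplet formation. Times: overnight treatment with compound plus oleate. Detection: Image-based BODIPY and DAPI two-channel analysis. Evaluation: percent inhibition of filter-corrected integrated lipid droplet intensity per well.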
VLA-4 allo CP = retest of VLA-4 allosteric modulators, confirmation, cell-based, cherry-picked plates, U937, HUTS-21 LIBS antibody; inhibition, % at 6.7 µM; U937 cells, HUTS-21 LIBS mAb binding, flow cytometry; LDV ligand present at threefold Kd; 1,300 compounds, 2% hits; shares compounds with VLA-4 inh; in the data active = inhibition above about 40%;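 also: 0% = ligand without compound and 100% = no ligand background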
procasp7 triplic = procaspase-7 activators, counter-screen for procaspase-3 activator project, biochemical, absorbance, triplicate, human; shares compounds with procasp3 activ; recombinant procaspase-7, Ac-DEVD-pNA absorbance; asp23/198/206-to-Ala mutant, cannot self-cleave; activation, % at 8.5 µM; 210 tested, under 10 active; AID 488941, 2010;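 active = mean activation above a set limit taken from an earlier procaspase-7 screen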;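 also: 0% = DMSO wells and 100% = DMSO plus 5 µM procaspase-7 enzyme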
proCasp3 confirm = activators of human procaspase-3 D3A mutant, confirmation, biochemical, absorbance, PC-3 D3A mutant, triplicate | shares compounds with procasp3 activ | recombinant PC-3 D3A, Ac-DEVD-pNA absorbance 405 nm; 100% is higher-enzyme control | activation, % at 8.5 µM | 210 compounds, 10% hits | AID 488954, 2010;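 active = mean activation above a set limit carried over from the earlier primary screen, cut at about 22% in these data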
PC3 D3A act = procaspase-3 activators, counter-screen for dual procaspase-3/7 activator project, biochemical, absorbance, PC-3 D3A mutant, human; recombinant PC-3 D3A, Ac-DEVD-pNA absorbance 405 nm; aspartates 9, 28, 175 changed to alanine; 100% = enzyme control; activation, % at 8.5 µM; shares compounds with proCasp7 act; 290 tested, under 10 active;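 active = mean percent activation across triplicates above a set limit taken from the earlier primary procaspase-3 screen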;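 also: 0% = DMSO wells and 100% = DMSO wells with 5 µM added PC-3 D3A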
Procasp7 act = activation of procaspase-7 enzyme – biochemical, absorbance, human, dual procaspase-3/-7 activator project, confirmation; shares compounds with proCasp7 act; recombinant procaspase-7, Ac-DEVD-pNA absorbance 405 nm; D23A/D198A/D206A mutant that cannot self-cleave; activation, % at 8.5 µM; 290 tested, under 10 active; AID 493115, 2011;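 active = mean activation above a set limit carried over from the earlier primary screen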;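 also: 0% = DMSO only and 100% = DMSO with added 5 µM PC-7 enzyme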
* marks the source's active call; other numbers are inactive results; · = no result given. The list is not random: actives were taken first. Their share in the collection is about 1.3%.

SMILES	GRK2 aptamer HTS	GASC-1 inh	procasp3 activ	VLA-4 inh	proCasp7 act	Hep lipid drop	VLA-4 allo CP	others
CCCCn1c(N)c(C(=O)NCc2cccs2)c2nc3ccccc3nc21	1	21	46*	-2	-5	·	·	procasp7 triplic=-20;proCasp3 confirm=-14
Cc1cc(C)cc(N2C(=O)NC(=O)/C(=C\c3cccn3-c3ccccc3)C2=O)c1	0	-3	-15	44	-17	-4	16
C/C1=C\[C@@H](C)C/C=C/[C@H]2[C@@H]3O[C@]3(C)[C@@H](C)[C@H]3[C@H](Cc4c[nH]c5ccccc45)NC(=O)[C@]32C(=O)/C=C/C(=O)[C@@H]1O	1	6	-3	70*	7	8	37
Nc1c(C(=O)NCc2ccco2)c2nc3ccccc3nc2n1Cc1ccccc1	3	-9	-2	-2	46*	-32	·	PC3 D3A act=-27;Procasp7 act=-35
O=c1c2ccccc2nc(-c2ccccc2Cl)n1-c1cccc(O)c1	4	3	·	5	·	-1	·
COC(=O)C1=C(c2ccccc2OCc2ccccc2)C[C@@H]2CC[C@H]1N2C(=O)NCCOc1ccccc1	1	-4	4	-4	-7	·	·
CCN(CC)c1ccc(N=Cc2c(O)n(Cc3ccccc3)c(=O)[nH]c2=O)cc1	0	0	-6	-7	-2	18	-22
CCCOC(=O)c1c(N)n(Cc2cccs2)c2nc3ccccc3nc12	0	-3	48*	6	6	-1	·	procasp7 triplic=-20;proCasp3 confirm=-13
COCCCn1c(N)c(C(=O)NCCC(C)C)c2nc3ccccc3nc21	0	22	32*	-20	12	·	·	procasp7 triplic=-21;proCasp3 confirm=-14
CN(C)c1ccc(/C=C/C=C/c2sc3ccccc3[n+]2C)cc1	0	7	5	-331	-4	-119	·
COc1cccc(O)c1CN1CCCC(C(=O)c2ccccc2SC)C1 (configuration not stated)	3	10	6	51*	6	-20	-4
CC1=CC2/C=C(\C)CCC(O)C(O)/C=C/C(=O)C23C(=O)NC(CC(C)C)C3C1C (configuration not stated)	0	15	-1	35	6	-10	·
CN1C2CCC1CC(OC(=O)c1ccc([N+](=O)[O-])cc1)C2 (configuration not stated)	1	-13	7	12	7	-20	·
C[C@]12C=CC(=O)C=C1CC[C@@H]1C2CC[C@]2(C)OC(=O)CCC12 (some centres not stated)	0	5	3	8	-6	4	·
Cc1[nH]c2ccc(OC(F)(F)F)cc2c1CCNCc1cccc([N+](=O)[O-])c1	0	39	1	39	8	-17	·
C=C1[C@H]2CC[C@H]3[C@]4(C)C[C@H](O[C@H]5O[C@H](CO)[C@@H](OS(=O)(=O)O)[C@H](OS(=O)(=O)O)[C@H]5OC(=O)CC(C)C)C[C@@H](C(=O)O)[C@H]4CC[C@]3(C2)[C@H]1O	3	·	6	57*	-3	·	3
CC[n+]1c(/C=C/C=C/c2ccc(N(C)C)cc2)sc2ccccc21	22	1	39*	-354	-4	-99	·	procasp7 triplic=-6;proCasp3 confirm=-5
CCOc1cccc(CNCCc2c(C)[nH]c3ccc(OC(F)(F)F)cc23)c1O	0	-10	-3	65*	0	-30	39
CC(=O)c1cn(CC(=O)NCCc2c[nH]c3ccccc23)c2ccccc12	0	-1	-6	7	-8	·	·
NC(N)=Nc1ccc2[nH]c3c(c2c1)C[C@@]1(O)[C@H]2Cc4ccc(O)c5c4[C@@]1(CCN2CC1CC1)[C@H]3O5	0	·	-9	48	-10	·	·
CCOC(=O)c1c(NC(=O)C(c2ccccc2)c2ccccc2)sc2c1C1CCN2CC1	1	19	-3	-4	-5	·	-3
COCCOC(=O)c1c(N)n(Cc2ccccc2)c2nc3ccccc3nc12	0	-2	-3	-9	-6	5	·
Cc1ccc(-c2nc3ccccc3c(=O)n2-c2cccc(C)n2)cc1	1	4	44*	6	9	-6	·	procasp7 triplic=1;proCasp3 confirm=4
CCCCCCCSc1cc(OC)c(CCNC)cc1OC	0	-11	-6	61*	2	·	0
COC(=O)C1=C(c2cccc(C#N)c2)C[C@@H]2CC[C@H]1N2C(=O)NC1Cc2ccccc2C1	0	8	7	0	-4	·	·
COc1ccccc1N1CCN(C2CCCN(C(=O)COc3ccccc3Cl)C2)CC1 (configuration not stated)	·	2	·	·	·	23	·
Cc1ccc(CC(=O)N2CCN(C)CC2)cc1	0	-3	2	4	-1	5	·

Screening results (PubChem BioAssay)
